Assay results taken from ChEMBL document CHEMBL1124069, “Synthesis and pharmacological characterization of a series of leukotriene analogues with antagonist and agonist activities” (1988).

Assays:
[1] = system: Cysteinyl leukotriene receptor (Cavia porcellus); test: Ability to inhibit the contraction induced by 8 nM LTE4 on isolated guinea pig tracheal strips at 10 uM dose; % antagonism / % basal tension; conditions: Trachea
Cavia porcellus [2] = species on record: Cavia porcellus; test: Ability to inhibit the contraction induced by 8 nM LTE4 on isolated guinea pig tracheal strips at 50 uM dose; % antagonism / % basal tension, compound was checked against BaCl2 as agonist at specified concentration/14; assay type: functional, Trachea
How it was run: (§1)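 Guinea pig tracheal spirals were held at 2 g resting tension and stabilized for 60 min, with bath changes every 15 min. Tissues received two 10-min challenges with 8 nM LTE4, each followed by a 60-min wash. Test compound was then added for 10 min, noting any resting-tension change, before a third LTE4 challenge. % inhibition = (2nd−3rd)/2nd×100, corrected for paired vehicle tissue. Significance was tested by paired t test (p<0.05).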

Cavia porcellus [3] = species on record: Cavia porcellus; test: Ability to inhibit the contraction induced by 8 nM LTE4 on isolated guinea pig tracheal strips at 3.3 uM dose; % antagonism / % basal tension
Cavia porcellus [4] = species on record: Cavia porcellus; test: Ability to inhibit the contraction induced by 8 nM LTE4 on isolated guinea pig tracheal strips at 4 uM dose; % antagonism / % basal tension; assay type: functional, Trachea
Cavia porcellus [5] = species on record: Cavia porcellus; test: Ability to inhibit the contraction induced by 8 nM LTE4 on isolated guinea pig tracheal strips at 10 uM dose; % antagonism / % basal tension, Agonist activity was too great to determine if there was any partial antagonism/100; assay type: functional; conditions: Trachea, filed as agonist
How it was run: as §1

Cavia porcellus [6] = species on record: Cavia porcellus; test: Ability to inhibit the contraction induced by 8 nM LTE4 on isolated guinea pig tracheal strips at 1 uM dose; % antagonism / % basal tension; assay type: functional, Trachea
How it was run: as §1

Cavia porcellus [7] = species on record: Cavia porcellus; test: Ability to inhibit the contraction induced by 8 nM LTE4 on isolated guinea pig tracheal strips at 5 uM dose; % antagonism / % basal tension; assay type: functional, Trachea
How it was run: as §1

Row | Structure (SMILES) | Ratio [1] | other results
1 | CCCCCCOc1ccccc1C/C=C\[C@@H](SCc1ccc(C(=O)O)cc1OC)[C@@H](O)CCCC(=O)O | 24 | –
2 | CCCCCCCc1ccc(C/C=C\[C@@H](SCc2ccc(/C=C/C(=O)O)cc2)[C@@H](O)CCCC(=O)O)cc1 | 38 | –
3 | CCCCCCOc1cccc(C/C=C\[C@@H](SCc2ccc(C(=O)O)cc2OC)[C@@H](O)CCCC(=O)O)c1 | 86 | Ratio (Cavia porcellus [2]): 14; Ratio (Cavia porcellus [3]): 32
4 | CCCCC/C=C/c1ccc(C/C=C\[C@@H](SCc2ccc(C(=O)O)cc2OC)[C@@H](O)CCCC(=O)O)cc1 | 39 | –
5 | CCCCCCCc1ccc(C/C=C\[C@@H](Sc2ccc(NC(C)=O)cc2)[C@@H](O)CCCC(=O)O)cc1 | 4 | –
6 | CCCc1c(OCC(O)COc2ccc3c(=O)cc(C(=O)O)oc3c2CCC)ccc(C(C)=O)c1O (stereo not drawn) [FPL-55712] | – | Ratio (Cavia porcellus [4]): 62
7 | CCCCCCOc1ccc(C/C=C\[C@@H](SCc2ccc(C(=O)O)cc2OC)[C@@H](O)CCCC(=O)O)cc1 | – | Ratio (Cavia porcellus [5]): Agonist activity was too great to determine if there was any partial antagonism
8 | CCCCC/C=C/c1cccc(C/C=C\[C@@H](SCc2ccc(C(=O)O)cc2OC)[C@@H](O)CCCC(=O)O)c1 | 57 | Ratio (Cavia porcellus [6]): 7
9 | CCCCCCCc1ccc(C/C=C\[C@@H](SCc2cccc(/C=C/C(=O)O)c2)[C@@H](O)CCCC(=O)O)cc1 | 34 | –
10 | CCCCCCCc1cccc(C/C=C\[C@@H](SCc2ccc(C(=O)O)cc2OC)[C@@H](O)CCCC(=O)O)c1 | 52 | Ratio (Cavia porcellus [7]): 45
11 | CCCCCc1ccc(C/C=C\[C@@H](SCc2ccc(C(=O)O)cc2OC)[C@@H](O)CCCC(=O)O)cc1 | 43 | –
12 | CCCCCCCc1ccc(C/C=C\[C@@H](SCc2cccc(C(=O)O)c2)[C@@H](O)CCCC(=O)O)cc1 | – | Ratio (Cavia porcellus [6]): 16
13 | CCCCCCCc1ccc(C/C=C\[C@@H](Sc2ccc(Cl)c(Cl)c2)[C@@H](O)CCCC(=O)O)cc1 | 2 | –
14 | CCCCCCCc1ccc(C/C=C\[C@@H](Sc2cccc(N)c2)[C@@H](O)CCCC(=O)O)cc1 | 14 | –

Now from value to molecule, other results behind:

Row | Ratio [1] | Structure (SMILES) | other results
15 | 66 | CCCCCCCc1ccc(C/C=C\[C@@H](SCc2ccc(C(=O)O)cc2N)[C@@H](O)CCCC(=O)O)cc1 | –
16 | 39 | CCCCCCCc1ccc(C/C=C\[C@@H](SCc2ccccc2C(=O)O)[C@@H](O)CCCC(=O)O)cc1 | –
17 | 68 | CCCCCCCc1ccc(C/C=C\[C@@H](SCc2ccc(N)c(C(=O)O)c2)[C@@H](O)CCCC(=O)O)cc1 | –
18 | 63 | CCCCCCCc1ccc(C/C=C\[C@@H](SCc2ccc(C(=O)O)cc2F)[C@@H](O)CCCC(=O)O)cc1 | –
19 | 37 | CCCCCCCc1ccc(C/C=C\[C@@H](SCc2ccc(C(=O)O)cc2)[C@@H](O)CCCC(=O)O)cc1 | –
20 | 51 | CCCCCCCc1ccc(C/C=C\[C@@H](SCc2ccc(C(=O)O)c(N)c2)[C@@H](O)CCCC(=O)O)cc1 | –
21 | 39 | CCCCCCCc1ccc(C/C=C\[C@@H](SCc2cc(C(=O)O)ccc2N)[C@@H](O)CCCC(=O)O)cc1 | –
22 | 24 | CCCCCCCc1ccc(C/C=C\[C@@H](SCc2ccc(C(=O)O)cc2[N+](=O)[O-])[C@@H](O)CCCC(=O)O)cc1 | –
23 | 74 | CCCCCCCc1ccc(C/C=C\[C@@H](SCc2ccc(C(=O)O)cc2OC)[C@@H](O)CCCC(=O)O)cc1 | Ratio (Cavia porcellus [7]): 31
